This is an account of results in ChEMBL document CHEMBL1781932 (J Med Chem, 2011).

By AUC(0-inf) is commonly meant total exposure, with the tail of the curve extrapolated. One may read the MIC as the least concentration at which growth counts as inhibited. In general, Cmax refers to the maximum level reached in the sampled fluid or tissue. What is called clearance is the volume of plasma or blood freed of the substance per unit of time. A higher clearance goes with a high capacity for elimination.

In brackets after ≈: the same amount, converted by molar mass.

Series [1] is described as follows: AUC (0 to infinity) in Sprague-Dawley rat at 1 mg/kg, iv administered as single dose measured after 24 to 48 hrs. Format: ADME, organism-based. Also on record: time infinity, dose 1 mg/kg, route intravenous. The note with it: plasma. The gist of the method:
(§1)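 Sprague-Dawley rats (n = 3) were fasted overnight (minimum 12 h) and given a single dose, iv 1 mg/kg or oral 10 mg/kg, in sterile water. Samples were taken over 24–48 h. PK parameters came from noncompartmental analysis.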

Series [2] in a line: Elimination half life in Sprague-Dawley rat at 1 mg/kg, iv administered as single dose. Format: ADME, organism-based. The arrangement: dose 1 mg/kg, route intravenous. The settings on record: in vivo, read-out: beta t1/2 (converted). The gist of the method: as §1
For series [3], the system named is Staphylococcus aureus. The series is described as follows: Antimicrobial activity against tetracycline-susceptible Staphylococcus aureus Smith isolate 100 infected in iv dosed mouse systemic infection model assessed as survival of mouse administered 60 mins post infection measured up to 48 hrs. The settings on record: Smith isolate 100, iv, read-out: PD50. In kind it is functional. The gist of the method: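 Mouse septicemia model with S. aureus ATCC 13709 mixed with 5% mucin, given intraperitoneally at 2.1×10^6 cfu/mouse. Compound was dosed intravenously 60 min after infection at 0.3–30 mg/kg in sterile water, 6 mice/dose group, with untreated infection controls. Survival was followed over 48 h. PD50 was derived by Probit analysis with 95% CI.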

Series [4] relates to Staphylococcus aureus. The series can be described thus: Antimicrobial activity against tetracycline-susceptible Staphylococcus aureus isolate 101 by CLSI dilution method. Format: functional.
Series [5] deals with Staphylococcus aureus. The series can be described thus: Antimicrobial activity against methicillin-, tetracycline-resistant Staphylococcus aureus isolate 161 harboring tetM gene by CLSI dilution method. In kind it is functional.
Series [6] deals with Staphylococcus aureus. The series can be described thus: Antimicrobial activity against tetracycline-resistant Staphylococcus aureus isolate 158 harboring tetK gene by CLSI dilution method. Format: functional.
Series [7] deals with Enterococcus faecalis. The series can be described thus: Antimicrobial activity against tetracycline-susceptible Enterococcus faecalis isolate 103 by CLSI dilution method. In kind it is functional. The gist of the method:
(§2)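 Broth microdilution per CLSI in fresh cation-adjusted Mueller Hinton broth, kept at 4 °C before testing, with defibrinated horse blood added as appropriate. Strains were from ATCC. MIC in µg/mL. Runs were accepted when comparator antibiotics against ATCC quality-control strains fell within recommended ranges.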

For series [8], the system named is Enterococcus faecalis. The series is described as follows: Antimicrobial activity against tetracycline-resistant Enterococcus faecalis isolate 159 harboring […] gene by CLSI dilution method. Format: functional.
In series [9] the test system is Streptococcus pneumoniae. The series can be described thus: Antimicrobial activity against tetracycline-susceptible Streptococcus pneumoniae isolate 106 by CLSI dilution method. Format: functional. The gist of the method: as §2
The subject of series [10] is Streptococcus pneumoniae. The series is described as follows: Antimicrobial activity against tetracycline-resistant Streptococcus pneumoniae isolate 160 harboring tetM gene by CLSI dilution method. In kind it is functional.
In series [11] the test system is Escherichia coli. The series is described as follows: Antimicrobial activity against tetracycline-susceptible Escherichia coli isolate 107 by CLSI dilution method. Format: functional. The gist of the method: as §2
In series [12] the test system is Escherichia coli. The series is described as follows: Antimicrobial activity against tetracycline-resistant Escherichia coli isolate 155 harboring tetA gene by CLSI dilution method. Format: functional.
The test system of series [13] is Acinetobacter baumannii. The series can be described thus: Antimicrobial activity against tetracycline-susceptible Acinetobacter baumannii isolate 110 by CLSI dilution method. Format: functional. The gist of the method: as §2
In series [14] the test system is Pseudomonas aeruginosa. The series is described as follows: Antimicrobial activity against tetracycline-susceptible Pseudomonas aeruginosa isolate 111 by CLSI dilution method. In kind it is functional. The gist of the method: as §2
Series [15] deals with Enterobacter cloacae. The series can be described thus: Antimicrobial activity against tetracycline-susceptible Enterobacter cloacae isolate 108 by CLSI dilution method. In kind it is functional. The gist of the method: as §2
For series [16], the system named is Klebsiella pneumoniae. The series is described as follows: Antimicrobial activity against tetracycline-susceptible Klebsiella pneumoniae isolate 109 by CLSI dilution method. In kind it is functional. The gist of the method: as §2
In series [17] the test system is Klebsiella pneumoniae. The series can be described thus: Antimicrobial activity against tetracycline-resistant Klebsiella pneumoniae isolate 153 harboring tetA gene by CLSI dilution method. Format: functional.
For series [18], the system named is Staphylococcus aureus. The series is described as follows: Antimicrobial activity against tetracycline-susceptible Staphylococcus aureus Smith isolate 100 by CLSI dilution method. In kind it is functional.
The nature of series [19]: Cmax in Sprague-Dawley rat at 1 mg/kg, iv administered as single dose measured after 24 to 48 hrs. In kind it is ADME, organism-based. The arrangement: dose 1 mg/kg, route intravenous. The settings on record: in vivo. The gist of the method:
as §1

Series [20] can be described thus: Clearance in Sprague-Dawley rat at 1 mg/kg, iv administered as single dose measured after 24 to 48 hrs. The note with it: in vivo. Format: ADME, organism-based. The arrangement: dose 1 mg/kg, route intravenous. The gist of the method: as §1
The nature of series [21]: Apparent volume of distribution in Sprague-Dawley rat at 1 mg/kg, iv administered as single dose measured after 24 to 48 hrs. The note with it: in vivo.
In series [22] the test system is Rattus norvegicus. The series can be described thus: Oral bioavailability in Sprague-Dawley rat at 10 mg/kg administered as single dose. In kind it is ADME, organism-based. The note with it: in vivo. The gist of the method: as §1

For the compound `CN(C)c1cc(NC(=O)CNC(C)(C)C)c(O)c2c1C[C@H]1C[C@H]3[C@H](N(C)C)C(O)=C(C(N)=O)C(=O)[C@@]3(O)C(O)=C1C2=O` [TIGECYCLINE], the total exposure AUC(0-inf) in series [1] was 1050 ng·h/mL. In addition, the half-life in series [2] was 4.6 h. Besides, in [3], the ED50 came out at 0.35 mg/kg. Besides, the minimal inhibitory concentration (MIC) is 0.0625 µg/mL (≈ 0.107 µM) in series [4]; 0.125 µg/mL (≈ 0.213 µM) in [5]; 0.0625 µg/mL (≈ 0.107 µM) in [6]; 0.0313 µg/mL (≈ 0.0534 µM) in series [7]; 0.0625 µg/mL (≈ 0.107 µM) in series [8]; 0.0156 µg/mL (≈ 0.0266 µM) in [9]. In addition, the MIC in series [10] came out at 0.0156 µg/mL (≈ 0.0266 µM); in series [11], 0.0313 µg/mL (≈ 0.0534 µM); in [12] it was 0.5 µg/mL (≈ 0.854 µM); in series [13] it was 0.25 µg/mL (≈ 0.427 µM); in [14], 8 µg/mL (≈ 13.7 µM); in [15], 0.25 µg/mL (≈ 0.427 µM). Also, the figures for the MIC in series [16], in series [17] and in [18] were 0.125 µg/mL (≈ 0.213 µM), 1 µg/mL (≈ 1.71 µM) and 0.0625 µg/mL (≈ 0.107 µM), respectively. The concentration in [19] peaked (Cmax) at 428 ng/mL.

In [1], `CN(C)[C@@H]1C(O)=C(C(N)=O)C(=O)[C@@]2(O)C(O)=C3C(=O)c4c(c(F)c5ccc(CN6CCC6)cc5c4O)C[C@H]3C[C@@H]12` came in with an AUC(0-inf) of 354 ng·h/mL. The compound also came in with a clearance in [20] of 52.4 mL/min/kg. Besides, in series [21], the Vd is 41.9 L/kg. Also, in [2], the half-life is 8.01 h. Also, the ED50 in series [3] came to 0.3 mg/kg. For the same compound, the MIC in [4] was determined as 0.25 µg/mL (≈ 0.453 µM); in series [5], 1 µg/mL (≈ 1.81 µM); in [6] it was 0.25 µg/mL (≈ 0.453 µM); in series [7], 0.25 µg/mL (≈ 0.453 µM); in series [8], 2 µg/mL (≈ 3.63 µM); in [9] it was 0.0625 µg/mL (≈ 0.113 µM). Further, the MIC was 0.125 µg/mL (≈ 0.227 µM) in [10]; 1 µg/mL (≈ 1.81 µM) in [11]; 4 µg/mL (≈ 7.25 µM) in series [12]; 0.5 µg/mL (≈ 0.907 µM) in [13]; 32 µg/mL (≈ 58 µM) in series [14]; 2 µg/mL (≈ 3.63 µM) in [15]. In addition, the MIC in series [16] stood at 2 µg/mL (≈ 3.63 µM); in series [17] it was 4 µg/mL (≈ 7.25 µM). Besides, the concentration in [19] peaked (Cmax) at 73 ng/mL.

Compound `CN(C)[C@@H]1C(O)=C(C(N)=O)C(=O)[C@@]2(O)C(O)=C3C(=O)c4c(c(F)c5ccc(CN6CC(F)C6)cc5c4O)C[C@H]3C[C@@H]12` gave an AUC(0-inf) in series [1] of 1040 ng·h/mL. Moreover, in series [20], the clearance is 16.1 mL/min/kg. Moreover, the Vd in [21] was 3.06 L/kg. Moreover, the half-life in [2] was 2.22 h. In addition, the F in series [22] was 16.7%. Besides, the MIC was 0.5 µg/mL (≈ 0.878 µM) in [4]; 1 µg/mL (≈ 1.76 µM) in series [5]; 0.25 µg/mL (≈ 0.439 µM) in [6]; 0.25 µg/mL (≈ 0.439 µM) in series [7]; 1 µg/mL (≈ 1.76 µM) in series [8]; 0.25 µg/mL (≈ 0.439 µM) in series [9]. Further, the MIC in [11] is 4 µg/mL (≈ 7.02 µM); in [12] it was 8 µg/mL (≈ 14 µM); in [13], 1 µg/mL (≈ 1.76 µM); in series [14], above 32 µg/mL; in series [15] it was 8 µg/mL (≈ 14 µM); in [16], 4 µg/mL (≈ 7.02 µM). Further, the values for the MIC in [17] and in [18] were 8 µg/mL (≈ 14 µM) and 1 µg/mL (≈ 1.76 µM), respectively. In [19], this compound showed a Cmax of 358 ng/mL.

For the compound `CN(C)[C@@H]1C(O)=C(C(N)=O)C(=O)[C@@]2(O)C(O)=C3C(=O)c4c(c(F)c5ccc(CNC(C)(C)C)cc5c4O)C[C@H]3C[C@@H]12`, the AUC(0-inf) in series [1] stood at 975 ng·h/mL. In addition, the clearance in [20] is 17.7 mL/min/kg. Also, the Vd in series [21] stood at 11.9 L/kg. Moreover, the half-life in [2] is 7.82 h. In addition, the F in [22] is on record as 1.2%. The ED50 in series [3] turned out to be 0.35 mg/kg. Further, the MIC in series [4] turned out to be 0.5 µg/mL (≈ 0.881 µM); in [5], 1 µg/mL (≈ 1.76 µM); in series [6], 0.0156 µg/mL (≈ 0.0275 µM); in series [7], 0.0313 µg/mL (≈ 0.0551 µM); in series [8], 1 µg/mL (≈ 1.76 µM); in series [9] it was 0.0156 µg/mL (≈ 0.0275 µM). For the same compound, the MIC came out at 0.0313 µg/mL (≈ 0.0551 µM) in series [10]; 4 µg/mL (≈ 7.05 µM) in series [12]; 0.25 µg/mL (≈ 0.44 µM) in series [13]; 16 µg/mL (≈ 28.2 µM) in [14]; 2 µg/mL (≈ 3.52 µM) in series [16]; 4 µg/mL (≈ 7.05 µM) in series [17]. The compound further showed an MIC in series [18] of 0.5 µg/mL (≈ 0.881 µM). Further, in series [19], the highest level (Cmax) was 278 ng/mL.
